Scp1 inh = Scp-1 (human) phosphatase inhibition; 340,000 compounds, 0.88% hits; AID 493091; inhibition, % at 20 µM; Recombinant Scp1, phosphopeptide, malachite green phosphate absorbance;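 active = inhibition above about 50% at 20 µM, limit read from the data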;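 also: plate controls were DMSO wells with enzyme for no effect and wells lacking enzyme for full effect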
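Material – SCP-1 phosphatase catalytic domain, residues 76-261 · Buffer or medium – Acidic Tris acetate buffer with magnesium and detergent · Also added – Phospho 17-mer peptide substrate · Compound – single 20 µM dose, 1% DMSO · Times – 45 min room-temperature reaction, 5 min colour, 30 min stabiliser · Technique – Phosphate-binding colour reagent, absorbance read at 630 nm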
Rpn11 inh = inhibitors of human proteasome Rpn11; human 26S proteasome, Ub4-pepOG fluorescence polarization; 20S core pre-blocked with epoxomicin; inhibition, % at 20 µM; 360,000 compounds, 0.59% hits; AID 588493;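 active = inhibition at 20 µM, scaled to each plate's controls, above about 33%, limit read from the data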
Target sequence (O00487 whole entry, looked up): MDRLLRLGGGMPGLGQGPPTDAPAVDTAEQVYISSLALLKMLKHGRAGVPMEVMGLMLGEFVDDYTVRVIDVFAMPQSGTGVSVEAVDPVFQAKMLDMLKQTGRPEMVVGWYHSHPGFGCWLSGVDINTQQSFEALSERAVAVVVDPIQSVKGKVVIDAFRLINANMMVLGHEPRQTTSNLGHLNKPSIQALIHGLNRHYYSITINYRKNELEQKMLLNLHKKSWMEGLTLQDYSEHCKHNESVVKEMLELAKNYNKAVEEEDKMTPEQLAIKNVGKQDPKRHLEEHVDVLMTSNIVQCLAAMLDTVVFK
LMPTP block = blocks human LMPTP phosphatase. P24666. recombinant LMPTP-A, OMFP fluorogenic substrate, fluorescence intensity. inhibition, % at 20 µM. 360,000 compounds, 0.22% hits;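 active = compounds that cut the enzyme signal by at least half of the control window in the single-dose screen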;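 also: plate controls were DMSO wells with enzyme plus substrate for no effect and substrate without enzyme for full effect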
Target sequence (P24666 whole entry, looked up): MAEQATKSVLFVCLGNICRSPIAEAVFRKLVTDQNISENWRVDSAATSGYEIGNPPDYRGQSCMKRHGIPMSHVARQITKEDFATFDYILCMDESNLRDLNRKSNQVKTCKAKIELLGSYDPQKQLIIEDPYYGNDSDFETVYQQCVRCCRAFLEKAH
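Test system: LMPTP-A phosphatase enzyme. Amount: LMPTP-A at 0.625 nM final in the reaction. Reagent: OMFP substrate, 400 µM final. Times: 50 min at room temperature. Signal: endpoint fluorescence intensity from OMFP dephosphorylation. Read-out basis: % inhibition. Benchmarks: no-enzyme and uninhibited controls.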
SUMO1 PPI mod = alters human SUMO1 binding to SIM partners. SUMO1 binding to a labelled peptide, TR-FRET, 1 h. inhibition, % at 20 µM. 360,000 compounds, 0.33% hits; in the data active = inhibition above about 37%
Target sequence (P63165 whole entry, looked up): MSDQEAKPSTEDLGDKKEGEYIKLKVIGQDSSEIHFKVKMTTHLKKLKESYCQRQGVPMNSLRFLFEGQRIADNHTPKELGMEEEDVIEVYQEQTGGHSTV
DNMT1 inh = blocks human DNA methyltransferase DNMT1. P26358. DNMT1 molecular beacon, Hinp1I cleavage, fluorescence. 360,000 compounds, 0.83% hits. inhibition (reported as % activation of signal), % at 10 µM. AID 588458; in the data active = inhibition above about 50%
STEP block = STEP (human) phosphatase inhibition. P54829. recombinant STEP, OMFP fluorogenic substrate, fluorescence. inhibition, % at 20 µM. 360,000 compounds, 0.25% hits;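 active = inhibition at 20 µM, scaled per plate between control wells, above about 37%, limit read from the data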;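 also: 0% = DMSO with enzyme and substrate and 100% = substrate only without enzyme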
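Material: STEP (striatal-enriched tyrosine phosphatase) enzyme, cell-free; Compound dosing: 20 µM single dose in 1% DMSO; Technique: fluorescence read at 480 nm ex / 540 nm em; Times: reaction 20 min, ambient temperature; Medium: 50 mM Bis-Tris pH 6.0 with 2.5 mM DTT and 0.005% Tween 20; Also added: OMFP at 25 µM.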
* hit, by the source's call; i = inactive; . = no result given; + = active, no number. A selection: hits, their analogues and other compounds. The true share with any hit is near 2.3%.

SMILES	Scp1 inh	Rpn11 inh	LMPTP block	SUMO1 PPI mod	DNMT1 inh	STEP block
CCSc1ncccc1C(=O)N[C@@H](CCSC)C(=O)OC	4	-8	-1	0	-1	0
CN(C)c1ccc(Cc2cc3c(O)ccc(O)c3cc(Cc3ccc(N(C)C)cc3)c2=O)cc1	30	-10	50	42*	81*	7
Cc1ccc(NC(=S)NN(C)c2nc(C)cnc2C)cc1	-8	-3	-1	40*	5	-2
Cc1ccc(C(=O)N2NC(c3ccc(F)cc3)C3C(=O)N(c4ccc(C)c(C)c4)C(=O)C32)cc1 (configuration not stated)	2	-7	-1	3	2	1
Nc1nc(N)c2c(ccc3c2ccn3Cc2cccc([N+](=O)[O-])c2)n1	.	-6	69*	10	-10	8
O=C(/C=C/c1cccc(Cl)c1)NCc1ccccc1	-6	0	0	-7	2	-1
O=C(Nc1nccs1)c1cccc(N2C(=O)c3cccc4c([N+](=O)[O-])ccc(c34)C2=O)c1	-2	-11	-3	-14	78*	-2
Cc1cc(C)n(CC(O)Cn2c(C)c(C)c3ccccc32)n1 (configuration not stated)	-13	44*	1	-7	1	-2
CCn1c(SCC(=O)c2ccc(Cl)cc2)nnc1-c1ccoc1C	-2	-5	-1	39*	0	1
CSCCC(NC(=O)COc1ccccc1)C(=O)N(C)Cc1ccc(SC)cc1 (configuration not stated)	-6	-3	0	2	-1	1
Cc1cc(C)n(-c2nc3c(c(=O)[nH]c(=O)n3C)n2Cc2ccccc2)n1	-2	0	-1	-3	1	6
CCn1c(SC(C)C(=O)O)nc2sc3c(c2c1=O)CCC3 (configuration not stated)	78*	-13	15	13	90*	10
C=CCc1cccc2cc(C(=O)NCc3cccnc3)c(=O)oc12	-4	7	52*	-19	2	1
Nc1c(-c2ccccc2)nc(Cl)nc1-c1ccccc1	-1	6	0	-9	0	0
COc1ccc(/C=C\c2nc(O)c([N+](=O)[O-])c(=O)[nH]2)cc1O	-3	-4	-2	-2	2	0
N#C/C(C(=O)NCCc1ccccc1)=C1/N=C(NC(=O)c2cccs2)c2ccccc21	-7	2	0	48*	16	2
COc1ccc2nc3cc(Cl)ccc3c(Nc3cc(CN4CCCC4)c(O)c(CN4CCCC4)c3)c2n1	.	-1	50*	-60	65*	14
CCOC(=O)c1c2c(n(C)c1C)C(=O)C(=O)c1ccc(Br)cc1-2	-4	-3	3	22	88*	2
COc1cc2c(cc1OC)C(=O)C(Br)CC2 (configuration not stated)	.	19	6	111*	83*	4
Cc1cc(C)c(C#N)c(SCCN2CCCCC2)n1	-8	-4	-1	-5	2	0
CCN(CC)c1ccc2cc(-c3nc4ccccc4[nH]3)c(=O)oc2c1	-1	-9	3	1	+	i
COc1cc(-c2nc(-c3ccc(Br)o3)no2)cc(OC)c1OC	-7	4	1	53*	45	3
Cc1ccc(NC(=O)CN2C(=O)S/C(=C/c3ccc(O)c([N+](=O)[O-])c3)C2=O)cc1C	76*	0	80*	3	-9	24
O=C(Nc1cccc(C(F)(F)F)c1)c1csc([C@H]2C[C@H](O)[C@@H](CO)O2)n1	.	-6	0	-2	-2	-3
C/C(=N\NC(=O)c1ccccc1N)c1ccc(NC(=O)Cc2ccccc2)cc1	-4	2	-2	-2	0	-2
SMILES	Scp1 inh	Rpn11 inh	LMPTP block	SUMO1 PPI mod	DNMT1 inh	STEP block
CC(=O)OC[C@]1(OC(C)=O)C[C@@]23CC[C@H]4[C@@](C)(CCC[C@@]4(C)C(=O)O)[C@@H]2CC[C@@H]1C3	-6	0	20	10	7	-1
CCOc1ccc(NC(=O)Cc2ccccc2)c([N+](=O)[O-])c1	-7	-8	0	-21	-2	0
CCOc1ccc(NC(=S)N2CCN(S(=O)(=O)c3ccc(OC)cc3)CC2)cc1	-8	10	1	1	1	2
Cc1cc2nc(-c3ccc(SCc4ccc(C(=O)O)cc4)nc3)[nH]c2cc1C	79*	3	68*	21	-1	92*
O=c1c2c(-c3ccccc3)csc2nc2c3ccccc3c(NCCN3CCOCC3)nn12	5	-1	9	64*	-3	9
Cc1ccc(-c2nc(NCc3cccnc3)c3ccccc3n2)cc1	-30	0	63*	8	-10	-4
COC(=O)c1ccc(-c2nc(O)c(C)s2)cc1	-6	4	1	-7	0	10
CN1CCN(Cn2cc(/C=C/C(=O)c3ccccc3)c3ccccc32)CC1	-17	15	-1	-20	-10	22
S=C(Nc1cccnc1)N1CCN(c2ccccc2Cl)CC1	-7	-4	1	2	-1	0
COCCNc1nc(NCc2cc(-c3ccc(OC)cc3)no2)c2sccc2n1	.	1	57*	7	-7	2
Nc1cc2c3c(cccc3c1)C(=O)N(CCN1CCCC1)C2=O	1	-54	22	-27	51*	-1
O=C1CCCN1c1nccs1	-4	-1	-1	0	28	0
CN1CCc2c(sc(NC(=O)c3ccc(S(=O)(=O)N4CCOCC4)cc3)c2C(N)=O)C1	-9	75*	1	-19	-15	2
O=C(N/N=C/c1cccc([N+](=O)[O-])c1)c1cc(-c2ccc3c(c2)OCO3)n[nH]1	11	-2	5	73*	49	4

Assay outcomes: PubChem BioAssay, Sanford-Burnham Center for Chemical Genomics
